Reference: ChEMBL document CHEMBL5576140, “Computational Design of Pore-Forming Peptides with Potent Antimicrobial and Anticancer Activities” (J Med Chem, 2024)
Calls of active or inactive are those of the source. No cut-off for these calls is given here.

Assays:
Staphylococcus aureus [1] = assay: Antimicrobial activity against Staphylococcus aureus NE1740 harboring single transposon insertion mutation in staphopain A at 30 uM incubated for 18 hrs relative to control; format: functional
How it was run: (§1)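 CA-MRSA USA300 LAC derivative JE2 and single transposon insertion mutants derived from JE2, each lacking an extracellular protease gene, were exposed to peptides up to 30 μM. The read-out was percent growth inhibition. Peptides were dissolved in PBS, and tests were run in triplicate.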

[2] = Hemolytic activity against human RBC incubated for 1 hr by microplate reader analysis; format: toxicity, cell-based, Erythrocyte; conditions: red blood cells (erythrocytes)
How it was run: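 Human red blood cells exposed to peptides up to 50 μM; hemolysis measured, IC50 derived where reached.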

Staphylococcus aureus [3] = assay: Depolarization of cytoplasmic membrane in Staphylococcus aureus ATCC 12600 at MIC measured for 45 mins by DiSC3-(5) dye based assay; format: functional, organism-based
How it was run: (§2)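 Bacteria loaded with membrane-potential dye DiSC3-(5), then treated with peptide at its MIC for the respective strain; depolarization read as rise in dye fluorescence; polymyxin B and levofloxacin as reference antibiotics.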

[4] = Stability in human serum assessed as half life at 10 mg/ml by UPLC-MS analysis; format: ADME, cell-free
How it was run: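 Peptides dissolved in PBS and incubated in 25% human serum. Intact peptide remaining followed over time to at least 6 h; half-life taken as time to 50% stability.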

Acinetobacter baumannii [5] = assay: Depolarization of cytoplasmic membrane in Acinetobacter baumannii ATCC 19606 at MIC measured for 45 mins by DiSC3-(5) dye based assay; format: functional, organism-based; how it was run: as §2
[6] = Toxicity against reconstructed human skin model assessed as irritation at 50 uM incubated for 1 hr followed by compound washout measured after 42 hrs by MTT assay; format: tissue-based, Skin of body
How it was run: (§3)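 Reconstructed human epidermis with stratum corneum, per OECD TG 439 skin irritation guideline. Tissues exposed 1 h to peptide at 50 μM, then 42 h post-treatment incubation. Viability read by MTT. Controls were SDS and melittin.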

Enterococcus faecium = assay: Depolarization of cytoplasmic membrane in Enterococcus faecium ATCC 700221 at MIC measured for 45 mins by DiSC3-(5) dye based assay; format: functional, organism-based; how it was run: as §2
Escherichia coli [7] = assay: Depolarization of cytoplasmic membrane in Escherichia coli ATCC 11775 at MIC measured for 45 mins by DiSC3-(5) dye based assay; format: functional, organism-based; how it was run: as §2
Acinetobacter baumannii [8] = assay: Anti-infective activity against Acinetobacter baumannii ATCC 19606 infected in neutropenic CD-1 mouse deep thigh infection model assessed as reduction in bacterial load at 0.18 mg/kg, ip measured after 4 days; format: functional, organism-based; conditions: time 4.0 day
How it was run: (§4)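 Neutropenic mice infected intramuscularly in right thigh with 10⁶ cells per mL A. baumannii ATCC 19606; single intraperitoneal peptide dose at 10× MIC; bacterial load determined 4 days after treatment (euthanized day 8); n = 6 per group from three inocula; one-way ANOVA with Dunnett's test versus untreated.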

Escherichia coli [9] = assay: Induction of outer membrane permeabilization in Escherichia coli ATCC 11775 measured for 20 mins by NPN uptake assay; format: functional, organism-based
Staphylococcus aureus [10] = assay: Antimicrobial activity against Staphylococcus aureus NE934 harboring single transposon insertion mutation in staphopain B at 30 uM incubated for 18 hrs relative to control; format: functional; how it was run: as §1
Klebsiella pneumoniae [11] = assay: Induction of outer membrane permeabilization in Klebsiella pneumoniae ATCC 13883 measured for 20 mins by NPN uptake assay; format: functional, organism-based
How it was run: (§5)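 Outer-membrane permeabilization of Gram-negative bacteria read as rise in fluorescence of the lipophilic dye NPN, which enters only when outer-membrane integrity is compromised. Peptides applied at their MIC against the respective strain; polymyxin B and levofloxacin as reference antibiotics. Triplicates.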

Staphylococcus aureus [12] = assay: Antimicrobial activity against Staphylococcus aureus NE1506 harboring single transposon insertion mutation in V8 protease at 30 uM incubated for 18 hrs relative to control; format: functional; how it was run: as §1
Staphylococcus aureus [13] = assay: Antimicrobial activity against Staphylococcus aureus NE163 harboring single transposon insertion mutation in aureolysin at 30 uM incubated for 18 hrs relative to control; format: functional; how it was run: as §1
Pseudomonas aeruginosa [14] = assay: Depolarization of cytoplasmic membrane in Pseudomonas aeruginosa PAO1 at MIC measured for 45 mins by DiSC3-(5) dye based assay; format: functional, organism-based; how it was run: as §2
Acinetobacter baumannii [15] = assay: Induction of outer membrane permeabilization in Acinetobacter baumannii ATCC 19606 measured for 20 mins by NPN uptake assay; format: functional, organism-based
[16] = Toxicity against reconstructed human skin model assessed as tissue viability at 50 uM incubated for 1 hr followed by compound washout measured after 42 hrs by MTT assay; format: tissue-based, Skin of body; conditions: read-out: Activity; how it was run: as §3
[17] = Toxicity in neutropenic CD-1 mouse deep thigh infection model infected with Acinetobacter baumannii ATCC 19606 assessed as body weight change at 0.18 mg/kg, ip measured after 4 days; format: organism-based; conditions: in vivo, 96 h, time 4 day
How it was run: (§6)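 Neutropenic mice infected intramuscularly in the right thigh with 10⁶ cells per mL of A. baumannii ATCC 19606. […] Body weight monitored for toxicity. Euthanasia 4 days post-infection (day 8). n = 6 per group, from three inocula.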

Pseudomonas aeruginosa [18] = assay: Induction of outer membrane permeabilization in Pseudomonas aeruginosa PAO1 measured for 20 mins by NPN uptake assay; format: functional, organism-based; how it was run: as §5
Klebsiella pneumoniae [19] = assay: Depolarization of cytoplasmic membrane in Klebsiella pneumoniae ATCC 13883 at MIC measured for 45 mins by DiSC3-(5) dye based assay; format: functional, organism-based; how it was run: as §2
[20] = Toxicity in immunosuppressed Balb/c mouse excisional dorsal wound infection model infected with Acinetobacter baumannii NCTC 13301 assessed as decrease in animal survival at about 10 mg/kg treated for 7 days once daily measured after 45 days; format: organism-based; conditions: in vivo, 1080 h, time 45 day
Mus musculus [21] = assay: Induction of wound healing activity in immunosuppressed Balb/c mouse excisional dorsal wound infection model infected with Acinetobacter baumannii NCTC 13301 assessed as reduction in necrosis of epidermal tissue at wound edges at about 10 mg/kg treated for 7 days once daily; format: functional, organism-based; conditions: time 7.0 day
Escherichia coli [22] = assay: Antimicrobial activity against Escherichia coli ATCC 25922 incubated for 18 to 20 hrs by broth microdilution assay; format: functional; conditions: time 18-20 hrs
How it was run: (§7)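 Broth microdilution assay. MIC was taken as the lowest peptide concentration that inhibited visible growth of the bacteria. Peptides were dissolved in PBS, and experiments were run in triplicate.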

Mus musculus [23] = assay: Induction of wound healing activity in immunosuppressed Balb/c mouse excisional dorsal wound infection model infected with Acinetobacter baumannii NCTC 13301 assessed as decrease in serocellular crust at about 10 mg/kg treated for 7 days once daily measured after 20 days; format: functional, organism-based; conditions: time 20.0 day
Lipid bilayer = assay: Induction of pore formation in POPC/POPG SLBs at 1 uM measured for 2 hrs by real-time AFM analysis; conditions: filed as activator
How it was run: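 Real-time AFM topography of supported lipid bilayers of POPC:POPG 1:1 mol/mol, checked defect-free and vesicle-free before peptide addition. P:L 1:500, final peptide 1 μM. Images at 1 × 1 μm², 400 × 400 nm² and 200 × 200 nm², height scale 2 nm. Pores followed over 2 h.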

Escherichia coli [24] = assay: Antimicrobial activity against Escherichia coli TOP10 at pH 6 to 8; format: functional, organism-based
How it was run: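 E. coli TOP10 broth microdilution with growth medium at pH 8 and pH 6; MIC taken as lowest concentration inhibiting visible growth.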

Acinetobacter baumannii [25] = assay: Antimicrobial activity against colistin/meropenem-resistant Acinetobacter baumannii GSAB 164 incubated for 18 to 20 hrs by broth microdilution assay; format: functional; conditions: time 18-20 hrs; how it was run: as §7
[26] = Toxicity in neutropenic CD-1 mouse deep thigh infection model infected with Acinetobacter baumannii ATCC 19606 assessed as body weight change at 0.17 mg/kg, ip measured after 4 days; format: organism-based; conditions: in vivo, 96 h, time 4 day; how it was run: as §6
Mus musculus [27] = assay: Induction of wound healing activity in immunosuppressed Balb/c mouse excisional dorsal wound infection model infected with Acinetobacter baumannii NCTC 13301 assessed as reduction in wound expansion at about 10 mg/kg treated for 7 days once daily; format: functional, organism-based; conditions: time 7.0 day
Acinetobacter baumannii [28] = assay: Antimicrobial activity against Acinetobacter baumannii CIP7010 incubated for 16 to 20 hrs; format: functional; conditions: time 16-20 hrs; how it was run: as §7
Acinetobacter baumannii [29] = assay: Anti-infective activity against Acinetobacter baumannii ATCC 19606 infected in neutropenic CD-1 mouse deep thigh infection model assessed as reduction in bacterial load at 0.17 mg/kg, ip measured after 4 days; format: functional, organism-based; conditions: time 4.0 day; how it was run: as §4
[30] = Toxicity in immunosuppressed Balb/c mouse excisional dorsal wound infection model infected with Acinetobacter baumannii NCTC 13301 assessed as body weight loss at about 10 mg/kg treated for 7 days once daily measured after 45 days; format: organism-based; conditions: in vivo, 1080 h, time 45 day
How it was run: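 Excisional dorsal wound model in immunosuppressed mice infected with 5 × 10⁴ cells per mL of A. baumannii. Treated, PBS-treated and untreated groups were compared. Body weight and survival were followed for 45 days.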

For H-KKKKKLKKILKKLFQFINQLDNQLQDIKKKKK-OH, the inhibition at 30 µM (Staphylococcus aureus [1]) was less than 45%, the IC50 at 1 h [2] was greater than 50 µM and the Activity (Staphylococcus aureus [3]) was “Active”. The half-life at 10 mg/ml [4] was greater than 6 h, the Activity (Acinetobacter baumannii [5]) was “Active” and the Activity [6] was “Non-Toxic”. For the same substance, the Activity (Enterococcus faecium) was “Active”, the Activity (Escherichia coli [7]) was “Active” and the Activity (Acinetobacter baumannii [8]) was “inactive”. For the same substance, the Activity (Escherichia coli [9]) was “Active”, the inhibition at 30 µM (Staphylococcus aureus [10]) was less than 45% and the Activity (Klebsiella pneumoniae [11]) was “Active”. For the same substance, the inhibition at 30 µM (Staphylococcus aureus [12]) was less than 45%, the inhibition at 30 µM (Staphylococcus aureus [13]) was less than 45% and the Activity (Pseudomonas aeruginosa [14]) was “Active”. The Activity (Acinetobacter baumannii [15]) was “inactive”, the viability at 1 h, 50 µM [16] was 100% and the Activity [17] was “Non-Toxic”. The Activity (Pseudomonas aeruginosa [18]) was “Active” and the Activity (Klebsiella pneumoniae [19]) was “Active”.
For H-KKKKLKKILKKLFQFINQLDNQLQDIKKKK-NH2, the inhibition at 30 µM (Staphylococcus aureus [1]) was less than 45%, the Activity [20] was “Toxic” and the IC50 at 1 h [2] was greater than 50 µM. For the same substance, the Activity (Mus musculus [21]) was “Active”, the MIC (Escherichia coli [22]) was 1 µM and the Activity (Staphylococcus aureus [3]) was “Active”. The half-life at 10 mg/ml [4] was greater than 6 h, the Activity (Acinetobacter baumannii [5]) was “Active” and the Activity (Mus musculus [23]) was “inactive”. For the same substance, the Activity (Lipid bilayer) was “Active”, the Activity [6] was “Non-Toxic” and the Activity (Escherichia coli [24]) was “Active”. For the same substance, the Activity (Enterococcus faecium) was “Active”, the MIC (Acinetobacter baumannii [25]) was 1 µM and the Activity (Escherichia coli [7]) was “Active”. For the same substance, the Activity (Escherichia coli [9]) was “Active”, the inhibition at 30 µM (Staphylococcus aureus [10]) was less than 45% and the Activity [26] was “Non-Toxic”. For the same substance, the Activity (Klebsiella pneumoniae [11]) was “Active”, the inhibition at 30 µM (Staphylococcus aureus [12]) was less than 45% and the Activity (Mus musculus [27]) was “Active”. The inhibition at 30 µM (Staphylococcus aureus [13]) was less than 45%, the Activity (Pseudomonas aeruginosa [14]) was “Active” and the Activity (Acinetobacter baumannii [15]) was “inactive”. The MIC (Acinetobacter baumannii [28]) was 0.5 µM, the viability at 1 h, 50 µM [16] was 100% and the Activity (Acinetobacter baumannii [29]) was “inactive”. For the same substance, the Activity [30] was “Toxic”, the Activity (Pseudomonas aeruginosa [18]) was “Active” and the Activity (Klebsiella pneumoniae [19]) was “Active”.
